Measurements as given in PMC8165011 (European journal of medicinal chemistry, 2021).
Values after ≈ are worked out from the molar mass of the structure shown.

Tests used:
[1] = tested on: E. faecalis clinical isolates (VRE); test: MIC against clinical isolates of E. faecalis; format: cell-based
[2] = tested on: E. faecium clinical isolates (VRE); test: MIC against clinical isolates of E. faecium; format: cell-based
[3] = tested on: S. aureus clinical isolates (MSSA, MRSA); test: MIC against clinical isolates of S. aureus; format: cell-based; conditions: Staphylococcus aureus
[4] = tested on: E. faecalis ATCC 29212 preformed biofilm; test: Biofilm destruction assay; format: cell-based; conditions: 2xMIC
[5] = tested on: S. aureus and E. faecalis biofilms; test: Biofilm inhibition and destruction at 4x and 8xMIC; format: cell-based; conditions: 4x and 8xMIC (data not shown)
[6] = tested on: S. aureus UAMS-1 catheter-associated biofilm; test: In vitro model of catheter-associated biofilm; format: cell-based; conditions: after 2 days of exposure, 20xMIC (40 μg/ml), per catheter
[7] = tested on: S. aureus ATCC 700699 (MRSA) stationary phase persister cells; test: Persister cell killing assay; format: cell-based; conditions: for log reduction of persister cells: within 4 h
[8] = tested on: S. aureus ATCC 700699 (MRSA); test: Multistep; format: cell-based; conditions: sub-lethal exposure, 21 passages
E. faecalis ATCC 29212 = test: Multistep; format: cell-based; conditions: for increase in resistance (in words): through the 14th passage
S. aureus ATCC 700699 = test: Time kill assay; format: cell-based; conditions: 4xMIC
How it was run: (§1)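 Log-phase culture diluted to ~5 × 10^6 CFU/ml in warm CAMHB and exposed to test compound at 4xMIC at 35 °C. Samples taken every 2 h, diluted 10-fold down to 10^-5, and viable counts done by 6×6 drop plating after 18–24 h at 35 °C. Each assay run in triplicate.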

S. aureus ATCC 33591 = test: Time kill assay; format: cell-based; conditions: 4xMIC
How it was run: as §1

[9] = tested on: methicillin-sensitive clinical isolate of S. aureus UAMS-1; conditions: breakpoint MIC used for comparison; ref not given; cited from earlier work
[10] = tested on: human embryonic kidney (HEK293) cells; test: Cytotoxicity against HEK293 cell line; format: cell-based; conditions: HEK293 IC50 / MIC for S. aureus ATCC 25923 and ATCC 700699; as high as
How it was run: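 HEK293 cells kept in EMEM with 10% FBS at 37 °C, 5% CO2. Seeded at 4000 cells/well and treated 24 h with a concentration range of test compound in DMSO. Resazurin (0.15 mg/ml solution as added) incubated 4 h more; fluorescence read at ex 560/em 590 nm. IC50 obtained by curve fitting; selectivity factor computed as IC50/MIC.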

[11] = tested on: S. aureus ATCC 25923 biofilm; test: Biofilm inhibition assay; format: cell-based; conditions: 2xMIC
How it was run: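 After 24 h at 35 °C: PBS washes, drying at 60 °C for 15 min, 0.1% (w/v) crystal violet for 15 min, solubilisation in 33% acetic acid, OD 620 nm. Controls: broth only, and bacteria with DMSO.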

[12] = tested on: tested Gram-positive strains; test: MIC assay, summary over the tested Gram-positive strains; format: cell-based; conditions: tested Gram-positive strains
How it was run: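 CLSI standard broth microdilution. Test compound started at 50 µg/ml and serially diluted 2-fold. Run in triplicate.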

[13] = tested on: S. aureus ATCC 25923 preformed biofilm; test: Biofilm destruction assay; format: cell-based; conditions: 2xMIC
[14] = tested on: S. aureus ATCC 25923 (MSSA); test: Multistep; format: cell-based; conditions: sub-lethal exposure, 21 passages
[15] = tested on: DNA synthesis in S. aureus ATCC 29213; test: Macromolecular synthesis inhibition: DNA synthesis; format: cell-based; conditions: 0.25xMIC
[16] = tested on: lipid synthesis in S. aureus ATCC 29213; test: Macromolecular synthesis inhibition: lipid synthesis; format: cell-based; conditions: MIC

## CN[C@H](CC(C)C)C(=O)N[C@H]1C(=O)N[C@@H](CC(N)=O)C(=O)N[C@H]2C(=O)N[C@H]3C(=O)N[C@H](C(=O)N[C@H](C(=O)O)c4cc(O)cc(O)c4-c4cc3ccc4O)[C@H](O)c3ccc(c(Cl)c3)Oc3cc2cc(c3O[C@@H]2O[C@H](CO)[C@@H](O)[C@H](O)[C@H]2O[C@H]2C[C@](C)(N)[C@H](O)[C@H](C)O2)Oc2ccc(cc2Cl)[C@H]1O [vancomycin, Vancomycin]
[1]; E. faecalis 1091563, VRE
  MIC: >32 µg/mL
[1]; E. faecalis 1091720, VRE
  MIC: >32 µg/mL
[1]; E. faecalis 1094112, VRE
  MIC: >32 µg/mL
[1]; E. faecalis 1100440, VRE
  MIC: >32 µg/mL
[1]; Enterococcus faecalis, VRE
  MIC: > 32 µg/mL
[2]; E. faecium 1088168, VRE
  MIC: >32 µg/mL
[2]; E. faecium 1088925, VRE
  MIC: >32 µg/mL
[2]; E. faecium 1089544, VRE
  MIC: >32 µg/mL
[2]; E. faecium 1091282, VRE
  MIC: >32 µg/mL
[2]; Enterococcus faecium, VRE
  MIC: > 32 µg/mL
[3]; ATCC29213|MRSA|MSSA, S. aureus ATCC 29213, MSSA
  MIC: 1 µg/mL (≈ 0.69 µM)
[3]; MRSA|MSSA, S. aureus 1088060, MSSA
  MIC: 0.5 µg/mL (≈ 0.345 µM)
[3]; MRSA|MSSA, S. aureus 1088064, MRSA
  MIC: 0.5 µg/mL (≈ 0.345 µM)
[3]; MRSA|MSSA, S. aureus 1088105, MSSA
  MIC: 1 µg/mL (≈ 0.69 µM)
[3]; MRSA|MSSA, S. aureus 1088610, MRSA
  MIC: 0.5 µg/mL (≈ 0.345 µM)
[3]; MRSA|MSSA, S. aureus 1088626, MSSA
  MIC: 0.5 µg/mL (≈ 0.345 µM)
[3]; MRSA|MSSA, S. aureus 1088888, MRSA
  MIC: 1 µg/mL (≈ 0.69 µM)
[3]; MRSA|MSSA, S. aureus 1089106, MRSA
  MIC: 1 µg/mL (≈ 0.69 µM)
[4]
  preformed biofilm destroyed: around 70%
[5]
  biofilm inhibition and destruction: > 95%
[6]
  average CFU counts: 1.16 × 10^7 CFU
[7]; 64xMIC
  effect on viability of MRSA persisters (in words): did not affect the viability
[8]
  passage at which MIC doubled: 7 passage
E. faecalis ATCC 29212; 14 passages
  passage after which resistance increased: 7 passage
S. aureus ATCC 700699
  time to decrease bacterial concentration below detectable limits: 8 h
S. aureus ATCC 33591
  time to decrease bacterial concentration below detectable limits: 8 h
[9]
  breakpoint MIC: ≥ 2 µg/mL

## O=C(O)c1ccc(-n2cc(CNc3cc(Cl)c(F)c(Cl)c3)c(-c3ccc(C(F)(F)F)cc3)n2)cc1 [Compound 74, 4-[4-[(3,5-dichloro-4-fluoro-anilino)methyl]-3-[4-(trifluoromethyl)phenyl]pyrazol-1-yl]benzoic acid]
[10]
  Selectivity factor (IC50/MIC values): ≤ 33
[11]
  biofilm formation inhibited: greater than 85%
[7]; 2xMIC
  log reduction of persister cells: ~ 1 log
[7]; 4xMIC
  log reduction of persister cells: ~ 1 log
[7]; 8xMIC
  log reduction of persister cells: ~ 1 log
E. faecalis ATCC 29212
  increase in resistance (in words): no increase in resistance
S. aureus ATCC 700699
  time to eliminate more than 3 log values: ≤ 6 h
S. aureus ATCC 33591
  time to eliminate more than 3 log values: ≤ 4 h

## O=C(O)c1ccc(-n2cc(CNc3cc(F)cc(C(F)(F)F)c3)c(-c3ccc(C(F)(F)F)cc3)n2)cc1 [Compound 59, 4-[4-[[3-fluoro-5-(trifluoromethyl)anilino]methyl]-3-[4-(trifluoromethyl)phenyl]pyrazol-1-yl]benzoic acid]
[12]
  antimicrobial activity (in words): most potent compound
[10]
  Selectivity factor (IC50/MIC values): ≤ 13
[13]
  preformed biofilm eliminated: around 70%
[5]
  biofilm inhibition and destruction: > 95%
[6]
  average CFU counts: 4.74 × 10^5 CFU
[7]; 2xMIC
  log reduction of persister cells: ~ 1 log
[7]; 8xMIC
  log reduction of persister cells: ~ 3 log
[14]
  passage at which MIC doubled: 8 passage
E. faecalis ATCC 29212
  increase in resistance (in words): no increase in resistance
S. aureus ATCC 700699
  time to eliminate more than 3 log values: ≤ 4 h
S. aureus ATCC 700699; within 4 h of treatment
  log values of bacteria eliminated: more than 3 log
S. aureus ATCC 33591
  time to eliminate more than 3 log values: ≤ 4 h
S. aureus ATCC 33591; within 4 h of treatment
  log values of bacteria eliminated: more than 3 log
[15]
  inhibition of DNA synthesis: approximately 44%
[16]
  inhibition of lipid synthesis: 56.2%
